Test results as given in ChEMBL document CHEMBL1138925, “Design and synthesis of orally active pyrrolidin-2-one-based factor Xa inhibitors” (Bioorg Med Chem Lett, 2006).

Legend:
[1] = Lipophilicity, log D by CHI assay at pH 7.4; assay type: physicochemical; conditions: buffer, read-out: Log D
[2] = Volume of distribution in Han Wistar rat at 1 mg/kg, iv and 2.5 mg/kg, po; assay type: ADME, organism-based; conditions: in vivo, read-out: Vss
Procedure, shortened: (§1)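 Male Han Wistar rats were given an intravenous bolus at a nominal 1 mg/kg, or oral gavage at a nominal 2.5 mg/kg.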

[3] = Half life in Han Wistar rat at 1 mg/kg, iv and 2.5 mg/kg, po; assay type: ADME, organism-based; conditions: in vivo; procedure, shortened: as §1
[4] = Plasma clearance in Han Wistar rat at 1 mg/kg, iv and 2.5 mg/kg, po; assay type: ADME, organism-based; procedure, shortened: as §1
[5] = Oral bioavailability in Beagle dog at 1 mg/kg, iv and 1 mg/kg, po; assay type: ADME, organism-based, Canis lupus familiaris; conditions: in vivo
[6] = Volume of distribution in Beagle dog at 1 mg/kg, iv and 1 mg/kg, po; assay type: ADME, organism-based, Canis lupus familiaris; conditions: in vivo, read-out: Vss
[7] = Oral bioavailability in Han Wistar rat at 1 mg/kg, iv and 2.5 mg/kg, po; assay type: ADME, organism-based; conditions: in vivo; procedure, shortened: as §1
[8] = Half life in Beagle dog at 1 mg/kg, iv and 1 mg/kg, po; assay type: ADME, organism-based, Canis lupus familiaris; conditions: in vivo
[9] = Plasma clearance in Beagle dog at 1 mg/kg, iv and 1 mg/kg, po; assay type: ADME, organism-based, Canis lupus familiaris

SMILES | chromatographic logD [1] | Vd [2] [L/kg] | half-life [3] [min] | clearance [4] [mL/min/kg] | bioavailability [5] [%] | Vd [6] [L/kg] | bioavailability [7] [%] | half-life [8] [min] | clearance [9] [mL/min/kg]
C[C@@H](C(=O)N1CC2CCC1CC2)N1CC[C@H](NS(=O)(=O)c2ccc3cc(Cl)ccc3c2)C1=O | 2.94 | – | – | – | – | – | – | – | –
C[C@@H](C(=O)N1CC2CNCC(C2)C1)N1CC[C@H](NS(=O)(=O)c2ccc3cc(Cl)ccc3c2)C1=O | 1.47 | – | – | – | – | – | – | – | –
C[C@@H](C(=O)N1CCOCC1)N1CC[C@H](NS(=O)(=O)c2ccc3cc(Cl)ccc3c2)C1=O | 2.2 | 0.6 | 54 | 13 | 100 | 0.44 | 85 | 126 | 2.7

Now from value to compound:

chromatographic logD [1] | Vd [2] [L/kg] | half-life [3] [min] | clearance [4] [mL/min/kg] | bioavailability [5] [%] | Vd [6] [L/kg] | bioavailability [7] [%] | half-life [8] [min] | clearance [9] [mL/min/kg] | SMILES
– | 0.4 | 30 | 15 | – | – | – | – | – | C[C@@H](C(=O)N1CCOCC1)N1CC[C@H](N(C)S(=O)(=O)c2ccc3cc(Cl)ccc3c2)C1=O
– | 0.3 | 12 | 37 | – | – | – | – | – | C[C@@H](C(=O)N1CCOCC1)N1CC[C@H](N(CC(=O)O)S(=O)(=O)c2ccc3cc(Cl)ccc3c2)C1=O
– | 0.5 | 18 | 24 | – | – | – | – | – | C[C@@H](C(=O)N1CCOCC1)N1CC[C@H](N(CC(N)=O)S(=O)(=O)c2ccc3cc(Cl)ccc3c2)C1=O
– | 1.1 | 30 | 37 | – | – | – | – | – | CCC(=O)CN([C@H]1CCN([C@@H](C)C(=O)N2CCOCC2)C1=O)S(=O)(=O)c1ccc2cc(Cl)ccc2c1
